Test results: paper PMC3819402 (Journal of medicinal chemistry, 2013)
Entries after “also recorded” stand apart in the source; their conditions may differ. Like-named read-outs stand apart in the source and are kept apart here.

What was measured:
[1] = molecular target: porcine brain tubulin (vinblastine binding site) (Sus scrofa, UniProt P02550+P02554); test: Competitive mass spectrometry binding assay, vinblastine site; settings: vinblastine 1.2 μM, no GTP; competitor 0.1–100 μM
MES-SA / DX5 = test: Cytotoxicity in multidrug-resistant subline MES-SA/DX5; type: cell-based, human; settings: all three pairs of sensitive and drug-resistant cancer cells
[2] = test system: purified bovine brain tubulin; test: In vitro tubulin polymerization; type: biochemical; settings: 10 μM, 37 °C, absorbance at 340 nm over 40 min
DAUDI = test: In vitro cytotoxicity, DAUDI; type: cell-based; settings: Homo sapiens, 96 h, read-out: IC50 (GI50) DAUDI
Method in brief: (§1)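 Tumour cell lines were grown in DMEM or RPMI with 10% FBS and penicillin-streptomycin, then plated in twelve-well dishes. Test compound was added 24 h later at various concentrations. After 96 h, viable cells were counted by trypan blue exclusion from duplicate wells.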

N417 = test: In vitro cytotoxicity, N417; type: cell-based; settings: Homo sapiens, N417, 96 h, read-out: IC50 (GI50) N417
Method in brief: as §1

MOLT-4 = test: In vitro cytotoxicity, MOLT-4; type: cell-based; settings: Homo sapiens, MOLT-4, 96 h, read-out: IC50 (GI50) MOLT-4
Method in brief: as §1

tubulin in DU145 cells = test: In vivo; type: cell-based, human; settings: for polymerized versus soluble tubulin in cells: 24 h treatment
MIAPaCa2 = test: In vitro cytotoxicity, MIAPaCa2; type: cell-based; settings: Homo sapiens, MIA PaCa-2, 96 h, read-out: IC50 (GI50) MIAPaCa2
Method in brief: as §1

H187 = test: In vitro cytotoxicity, H187; type: cell-based; settings: Homo sapiens, NCI-H187, 96 h, read-out: IC50 (GI50) H187
Method in brief: as §1

RF-48 = test: In vitro cytotoxicity, RF-48; type: cell-based; settings: Homo sapiens, RF48, 96 h, read-out: IC50 (GI50) RF-48
Method in brief: as §1

RF-1 = test: In vitro cytotoxicity, RF-1; type: cell-based; settings: Homo sapiens, RF1, 96 h, read-out: IC50 (GI50) RF-1
Method in brief: as §1

HCT116 = test: In vitro cytotoxicity, HCT116; type: cell-based; settings: Homo sapiens, HCT-116, 96 h, read-out: IC50 (GI50) HCT116
Method in brief: as §1

SK BR-3 = test: In vitro cytotoxicity, SK BR-3; type: cell-based; settings: Homo sapiens, SK-BR-3, 96 h, read-out: IC50 (GI50) SK BR-3
Method in brief: as §1

MCF-7 = test: In vitro cytotoxicity, MCF-7; type: cell-based; settings: Homo sapiens, MCF7, 96 h, read-out: IC50 (GI50) MCF-7
Method in brief: as §1

MES-SA = test: In vitro cytotoxicity, MES-SA; type: cell-based; settings: Homo sapiens, 96 h, read-out: IC50 (GI50) MES-SA
H80 = test: In vitro cytotoxicity, H80; type: cell-based; settings: Homo sapiens, 96 h, read-out: IC50 (GI50) H80
Method in brief: as §1

NAMALWA = test: In vitro cytotoxicity, NAMALWA; type: cell-based; settings: Homo sapiens, 96 h, read-out: IC50 (GI50) NAMALWA
Method in brief: as §1

SK-MEL-28 = test: In vitro cytotoxicity, SK-MEL-28; type: cell-based; settings: Homo sapiens, SK-MEL-28, 96 h, read-out: IC50 (GI50) SK-MEL-28
Method in brief: as §1

[3] = molecular target: porcine brain tubulin, preformed microtubules (paclitaxel binding site) (Sus scrofa, UniProt P02550+P02554); test: Competitive mass spectrometry binding assay, paclitaxel site; settings: paclitaxel 1.2 μM, 1 mM GTP, competitor 0.1–100 μM
normal cell line = test: PARP cleavage, normal cell line; type: cell-based; settings: data not shown
HepG2 cells = test: Cytotoxicity to HepG2; type: cell-based; settings: 4 h exposure, Alamar Blue
various tumor cell lines = test: Cytotoxicity across a wide spectrum of cancer cell lines; type: cell-based; settings: Homo sapiens, read-out: IC50 values across tumor cell lines of Table 3
Method in brief: as §1

DU145 cells [4] = test: PARP cleavage western blot, tumor cells; type: cell-based, human; settings: tumor cell line
Method in brief: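 DU145 cells in 100 mm plates were treated 24 h after plating with DMSO or increasing concentrations of test compound, then collected at set time points. Frozen pellets were lysed in 0.1% Triton X-100 buffer with protease inhibitors. Equal protein was run on 10% SDS-PAGE and moved to nitrocellulose. The blot was probed with anti-PARP antibody and IRDye 800 secondary, then scanned on Odyssey for PARP cleavage.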

MIA-PaCa-2 cells = test: Soft agar assay; type: cell-based, human; settings: three weeks of growth
T47D = test: In vitro cytotoxicity, T47D; type: cell-based; settings: Homo sapiens, 96 h, read-out: IC50 (GI50) T47D
Method in brief: as §1

DU145 cells [5] = test: Cell cycle progression by flow cytometry; type: cell-based, human; settings: 24 h, propidium iodide
Method in brief: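 DU145 cells were grown in DMEM with 10% FBS and penicillin-streptomycin, then treated 24 h after plating. Harvest was 24 h after treatment, pooling trypsinised and non-attached cells. Cells were PBS-washed and fixed in ice-cold 70% ethanol for at least 24 h. They were stained with propidium iodide plus RNase A (0.5 mg) for 30 min at 37 °C, run on a FACScan, and analysed for cell-cycle distribution.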

[6] = test system: BT20 human breast tumor xenograft; test: Nude mouse xenograft assay
SKOV3 = test: In vitro cytotoxicity, SKOV3; type: cell-based; settings: Homo sapiens, SK-OV-3, 96 h, read-out: IC50 (GI50) SKOV3
Method in brief: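 Tumour cells grown in DMEM or RPMI with 10% fetal bovine serum and 1 unit/mL penicillin-streptomycin, plated in twelve-well dishes, then dosed 24 h later with test compound at various concentrations. After 96 h, viable cells counted in duplicate wells by trypan blue exclusion.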

DU145 cells [7] = test: Fluorescent tubulin staining, mitotic spindle; type: cell-based, human; settings: 24 h exposure; 25 nM in Figure 2
BT20 = test: In vitro cytotoxicity, BT20; type: cell-based; settings: Homo sapiens, BT-20, 96 h, read-out: IC50 (GI50) BT20
Method in brief: as §1

HCT15 = test: In vitro cytotoxicity, HCT15; type: cell-based; settings: Homo sapiens, HCT-15, 96 h, read-out: IC50 (GI50) HCT15
Method in brief: as §1

DU145 = test: In vitro cytotoxicity, DU145; type: cell-based; settings: Homo sapiens, DU-145, 96 h, read-out: IC50 (GI50) DU145
LNCAP = test: In vitro cytotoxicity, LNCAP; type: cell-based; settings: Homo sapiens, 96 h, read-out: IC50 (GI50) LNCAP
Method in brief: as §1

PC3 = test: In vitro cytotoxicity, PC3; type: cell-based; settings: Homo sapiens, PC-3, 96 h, read-out: IC50 (GI50) PC3
Method in brief: as §1

CC[C@]1(O)C[C@H]2CN(CCc3c([nH]c4ccccc34)[C@@](C(=O)OC)(c3cc4c(cc3OC)N(C=O)[C@H]3[C@@](O)(C(=O)OC)[C@H](OC(C)=O)[C@]5(CC)C=CCN6CC[C@]43[C@@H]65)C2)C1 [vincristine, reference compound]
competition with vinblastine binding to tubulin [1]: effectively competed

COc1cc(OC)c(/C=C/S(=O)(=O)Nc2ccc(OC)c(NC(C)(C)C(=O)O)c2)c(OC)c1 [25c, (E)-2-(2-Methoxy-5-(2-(2′,4′,6′-trimethoxyphenyl)vinylsulfonamido)phenylamino)-2-methylpropanoic acid]
resistance factors (MES-SA / DX5): < 2
tubulin polymerization [2]: completely inhibit tubulin polymerization
IC50 (DAUDI): 30 nM
IC50 (N417): 30 nM
IC50 (MOLT-4): 30 nM

CC(=O)O[C@H]1C(=O)[C@@]2(C)[C@H]([C@H](OC(=O)c3ccccc3)[C@]3(O)C[C@H](OC(=O)[C@H](O)[C@@H](NC(=O)c4ccccc4)c4ccccc4)C(C)=C1C3(C)C)[C@]1(OC(C)=O)CO[C@@H]1C[C@@H]2O [Paclitaxel, reference compound]
polymerized versus soluble tubulin in cells (tubulin in DU145 cells): induced a shift from soluble to polymerized tubulin
tubulin polymerization [2]: strong increase in turbidity

COc1cc(OC)c(/C=C/S(=O)(=O)Nc2ccc(OC)c(O)c2)c(OC)c1 [6p, (E)-N-(3-Hydroxy-4-methoxyphenyl)-2-(2′,4′,6′-trimethoxyphenyl)ethenesulfonamide]
IC50 (MIAPaCa2): 10 nM
IC50 (H187): 10 nM
IC50 (RF-48): 10 nM
IC50 (RF-1): 10 nM
IC50 (N417): 10 nM
IC50 (HCT116): 10 nM

COc1ccc(NS(=O)(=O)/C=C/c2c(OC)cc(OC)cc2OC)cc1 [6i, (E)-N-(4-Methoxyphenyl)-2-(2′,4′,6′-trimethoxyphenyl)ethenesulfonamide]
IC50 (SK BR-3): 50 nM
IC50 (MCF-7): 50 nM
IC50 (MES-SA): 50 nM
IC50 (RF-1): 50 nM
IC50 (N417): 50 nM
IC50 (H80): 100 nM
IC50 (NAMALWA): 100 nM
IC50 (SK-MEL-28): 50 nM

CC(=O)O[C@@]12CO[C@@H]1C[C@H](O)[C@@]1(C)C(=O)[C@H](O)C3=C(C)[C@@H](OC(=O)[C@H](O)[C@@H](NC(=O)OC(C)(C)C)c4ccccc4)C[C@@](O)([C@@H](OC(=O)c4ccccc4)[C@H]21)C3(C)C.O.O.O [docetaxel, reference compound]
competition with paclitaxel binding to tubulin [3]: effectively competed

O=c1cc[nH]c(=S)[nH]1 [2-thiouracil, 2-Thiouracil, reference compound]
LD50 to Caco-2 cells (Caco-2 cells; human, Caco-2, 1 h): > 1000 µM

COc1cc(OC)c(/C=C/S(=O)(=O)Nc2ccc(OC)c(NCC(=O)O)c2)c(OC)c1 [25a, (E)-2-(2-Methoxy-5-(2-(2′,4′,6′-trimethoxyphenyl)vinylsulfonamido)phenylamino)acetic acid]
tubulin polymerization [2]: completely inhibit tubulin polymerization

COc1cc(OC)c(/C=C/S(=O)(=O)Nc2ccc(OC)c(N)c2)c(OC)c1 [6t, (E)-N-(3-Amino-4-methoxyphenyl)-2-(2′,4′,6′-trimethoxyphenyl)ethenesulfonamide]
competition with vinblastine binding to tubulin [1]: did not compete
PARP cleavage in normal cell line (normal cell line): no PARP cleavage
LD50 to HepG2 cells (HepG2 cells): >1000 µM
IC50 (various tumor cell lines): 3 to 10 nM
PARP cleavage (DU145 cells [4]): Full length PARP gets cleaved
anchorage-independent growth in soft agar (MIA-PaCa-2 cells): inhibition of anchorage-independent growth of tumor cells in a dose dependent manner
polymerized versus soluble tubulin in cells (tubulin in DU145 cells): concentration-dependent depolymerization of tubulin; also recorded: completely inhibits the polymerization of tubulin
tubulin depolymerization in paclitaxel pre-treated cells (tubulin in DU145 cells; paclitaxel 24 h, then compound 4 h): effective at depolymerizing paclitaxel induced polymerized tubulin
IC50 (T47D): 8 nM
resistance factors (MES-SA / DX5): < 2
cell cycle distribution (DU145 cells [5]; 0.005 μM): accumulated in the G2/M phase
cell cycle distribution (DU145 cells [5]; 0.02 μM): a majority of cells showed G2/M arrest
LD50 to Caco-2 cells (Caco-2 cells; one hour incubation, Alamar Blue): >1000 µM
tumor growth in xenograft ([6]; 20 mg/kg IP every other day, 6 injections, female nude mice): readily inhibited tumor growth
body weight ([6]; 20 mg/kg IP, xenograft study): no body weight loss of more than 10%; also recorded: no reduction in body weight
IC50 (SKOV3): 8 nM
tubulin polymerization [2]: completely inhibit tubulin polymerization
effect on microtubule cytoskeleton / mitotic spindle (DU145 cells [7]): complete depolymerization of the microtubule cytoskeleton
IC50 (BT20): 8 nM
IC50 (HCT15): 8 nM
IC50 (DAUDI): 8 nM
IC50 (DU145): 8 nM
competition with paclitaxel binding to tubulin [3]: did not compete
IC50 (LNCAP): 8 nM
IC50 (PC3): 8 nM
IC50 (MOLT-4): 8 nM
IC50 (NAMALWA): 8 nM
IC50 (SK-MEL-28): 8 nM

COC(=O)Nc1nc2cc(C(=O)c3cccs3)ccc2[nH]1 [nocodazole, Nocodazole, reference compound]
tubulin polymerization [2]: completely inhibit tubulin polymerization
